Consider one molecule from ChEMBL document CHEMBL4402562, “Discovery of Novel Peptidomimetic Boronate ClpP Inhibitors with Noncanonical Enzyme Mechanism as Potent Virulence Blockers in Vitro and in Vivo” (J Med Chem, 2020).

Molecules are shown by their SMILES. ≈ marks a conversion by molar mass, not a printed value. Calls of active or inactive are those of the source. The calls are words filed in the database; no cut-off is given here.

Series [1] in a line: Toxicity in BALB/c mouse model of skin abscess infected with methicillin-resistant Staphylococcus aureus ATCC 33591 assessed as effect on albumin levels at 1.5 to 3 mg/kg injected into shaved area of skin once daily for 4 days. In kind it is organism-based. The note with it: in vivo, other, 96 h. The procedure, abridged: (§1)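 Infected BALB/c mice (n=5/group) dosed 1.5 or 3 mg/kg into the infected skin once daily for 4 days; blood collected on day 4 and day 14, centrifuged 3,500 rpm 15 min, serum biochemistry analysed.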

Series [2] deals with Staphylococcus aureus. In words: Antivirulence activity against methicillin-resistant Staphylococcus aureus ATCC 33591 infected in BALB/c mouse model of skin abscess assessed as reduction in severe alveolar destruction at 1.5 to 3 mg/kg injected into shaved area of skin once daily for 4 days measured after 12 hrs post last dose by hematoxylin and eosin staining based optical microscopy. It counts as functional, organism-based. The procedure, abridged: (§2)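 Same MRSA ATCC 33591 skin-abscess model in female BALB/c mice (n=5/group), 40 µL compound at 1.5 or 3 mg/kg injected into the infected shaved skin once daily for 4 days. On day 4 infected skin and heart, liver, spleen, lung, kidney fixed in 4% paraformaldehyde, embedded, sectioned, H&E stained and examined by microscopy; PBS-treated uninfected and vehicle controls.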

Series [3] in a line: Toxicity in BALB/c mouse model of skin abscess infected with methicillin-resistant Staphylococcus aureus ATCC 33591 assessed as increase in AST levels at 1.5 to 3 mg/kg injected into shaved area of skin once daily for 4 days measured on day 14. In kind it is organism-based. The note with it: in vivo, other, 96 h. The procedure, abridged: as §1
Series [4] concerns the target T1, ATP-dependent Clp protease proteolytic subunit (Staphylococcus aureus (strain NCTC 8325)) (UniProt Q2G036).
T1 sequence (whole entry): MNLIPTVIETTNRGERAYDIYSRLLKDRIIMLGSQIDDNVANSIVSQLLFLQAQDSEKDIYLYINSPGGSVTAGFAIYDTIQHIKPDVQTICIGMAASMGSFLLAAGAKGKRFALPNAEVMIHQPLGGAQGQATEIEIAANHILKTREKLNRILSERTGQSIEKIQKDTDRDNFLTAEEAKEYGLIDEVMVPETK
In words: Potency index, ratio of IC50 for BTZ to IC50 for test compound for inhibition of ClpP in methicillin-resistant Staphylococcus aureus ATCC 33591 assessed as reduction in bacteria-induced hemolysis of sheep erythrocytes by measuring hemoglobin release incubated for 15 mins.

The subject of series [5] is Staphylococcus aureus. In words: Antivirulence activity against methicillin-resistant Staphylococcus aureus ATCC 33591 infected in BALB/c mouse model of skin abscess assessed as reduction in liver histopathological changes at 1.5 to 3 mg/kg injected into shaved area of skin once daily for 4 days measured after 12 hrs post last dose by hematoxylin and eosin staining based optical microscopy. It counts as functional, organism-based. The procedure, abridged: as §2

Series [6] deals with Staphylococcus aureus. Briefly: Growth inhibition of methicillin-resistant Staphylococcus aureus ATCC 33591 incubated for 18 hrs by broth microdilution method. The following applies: ATCC 33591, 18 h. In kind it is functional. The procedure, abridged: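 MRSA ATCC 33591 at ~5×10⁵ CFU/mL in MHB with graded compound concentrations vs DMSO; OD600 growth curves over 18 h; three experiments, triplicate wells. MIC by CLSI broth microdilution in CAMHB, 0.5-256 µg/mL, 18 h at 37 °C, lowest concentration with no visible growth.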
(In broth dilution the organism is exposed to a series of concentrations in liquid medium.)

Series [7] has as its system Staphylococcus aureus. In words: Antivirulence activity against methicillin-resistant Staphylococcus aureus ATCC 33591 infected in BALB/c mouse model of skin abscess assessed as preservation of skin integrity at 1.5 to 3 mg/kg injected into shaved area of skin once daily for 4 days measured after 12 hrs post last dose by hematoxylin and eosin staining based optical microscopy. In kind it is functional, organism-based. The procedure, abridged:
as §2

Series [8] deals with Staphylococcus aureus. Briefly: Antivirulence activity against methicillin-resistant Staphylococcus aureus ATCC 33591 infected in BALB/c mouse model of skin abscess assessed as reduction in spleen histopathological changes at 1.5 to 3 mg/kg injected into shaved area of skin once daily for 4 days measured after 12 hrs post last dose by hematoxylin and eosin staining based optical microscopy. In kind it is functional, organism-based. In outline: as §2

Series [9] in a line: Cytotoxicity in human HeLa cells assessed as reduction in cell viability incubated for 24 hrs by MTT assay. In kind it is cell-based. In outline: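 MTT assay. HeLa (3×10^3 cells) or HepG2 (4×10^3 cells) seeded in DMEM and grown 24 h, then given compound for a further 24 h. Absorbance read at 570 nm against DMSO wells. GI50 from dose-response fit; three experiments, triplicate wells.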
(Tetrazolium assays rely on reduction of a dye to a coloured formazan, in cell work by metabolically active cells.)

A short description of series [10]: Toxicity in BALB/c mouse model of skin abscess infected with methicillin-resistant Staphylococcus aureus ATCC 33591 assessed as increase in direct bilirubin levels at 1.5 to 3 mg/kg injected into shaved area of skin once daily for 4 days. The note with it: in vivo, other, 96 h. In kind it is organism-based. The procedure, abridged:
as §1

A short description of series [11]: Toxicity in BALB/c mouse model of skin abscess infected with methicillin-resistant Staphylococcus aureus ATCC 33591 assessed as effect on alkaline phosphatase levels at 1.5 to 3 mg/kg injected into shaved area of skin once daily for 4 days. The note with it: in vivo, other, 96 h. In kind it is organism-based. In outline:
as §1

The nature of series [12]: Toxicity in BALB/c mouse model of skin abscess infected with methicillin-resistant Staphylococcus aureus ATCC 33591 assessed as effect on alanine transaminase levels at 1.5 to 3 mg/kg injected into shaved area of skin once daily for 4 days. The following applies: in vivo, other, 96 h. It counts as organism-based. The procedure, abridged:
as §1

The test system of series [13] is Staphylococcus aureus. In words: Inhibition of virulence-related genes expression in methicillin-resistant Staphylococcus aureus ATCC 33591 assessed as reduction in hla expression at 4 to 16 uM by qPCR analysis relative to control. In kind it is functional, organism-based. In outline:
(§3)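 Total RNA from 2×10⁸ CFU treated MRSA by liquid-nitrogen freeze-thaw and TRIzol; qPCR relative to gyrB endogenous control; three experiments, triplicate wells.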
Background: Real-time PCR tracks product formation cycle by cycle.

The nature of series [14]: Inhibition of human ClpP (57 to 277 residues) expressed in Escherichia coli […] pre-incubated for 10 mins before Ac-WLA-AMC addition and measured after 1 hr by fluorescence based assay relative to control. In outline: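 hClpP (3.5 μM monomer) in 25 mM Tris-HCl pH 8.0, 100 mM KCl. Preincubated 10 min at RT with inhibitor, two-fold dilutions over 8 steps from 100 μM. Then 100 μM Ac-WLA-AMC, 380/440 nm for 1 h at 37 °C, slopes normalized to DMSO. Thrice, triplicate wells.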

Series [15] has as its system Staphylococcus aureus. In words: Antivirulence activity against methicillin-resistant Staphylococcus aureus ATCC 33591 infected in BALB/c mouse model of skin abscess assessed as reduction in interstitium thickening at 1.5 to 3 mg/kg injected into shaved area of skin once daily for 4 days measured after 12 hrs post last dose by hematoxylin and eosin staining based optical microscopy. It counts as functional, organism-based. In outline:
as §2

For series [16], the system named is Staphylococcus aureus. In words: Inhibition of virulence-related genes expression in methicillin-resistant Staphylococcus aureus ATCC 33591 assessed as reduction in agrB expression at 16 uM by qPCR analysis relative to control. In kind it is functional. In outline: as §3
Series [17] deals with Staphylococcus aureus. In words: Antivirulence activity against methicillin-resistant Staphylococcus aureus ATCC 33591 infected in BALB/c mouse model of skin abscess assessed as reduction in heart histopathological changes at 1.5 to 3 mg/kg injected into shaved area of skin once daily for 4 days measured after 12 hrs post last dose by hematoxylin and eosin staining based optical microscopy. In kind it is functional, organism-based. In outline:
as §2

Series [18] addresses 20S proteasome (Homo sapiens) (UniProt P49721+P20618+P28074+P28062+P28065+P28072+P25786+P25787+P25788+P25789+P28066+P60900+O14818+Q8TAA3+P40306+A5LHX3+P49720+P28070+Q99436). Briefly: Inhibition of 20S proteasome (unknown origin) pre-incubated before Suc-LLVY-AM addition and measured after 1 hr by fluorescence based assay. In kind it is protein-complex assay.

Usually MIC stands for the lowest concentration that inhibits growth of the organism. Lower therefore signals greater potency. By GI50 is commonly meant the concentration giving 50% growth inhibition. In general, IC50 refers to the concentration that inhibits the measured activity by half. A lower IC50 goes with higher potency. In the case of `CC(C)C[C@H](NC(=O)[C@H](Cc1c[nH]c2ccccc12)NC(=O)c1cc(Cl)ccc1Cl)B(O)O`, the Activity result was “Non-Toxic” in [1]; “Non-Toxic” in series [3]; “Toxic” in [10]; “Non-Toxic” in series [11]; “Non-Toxic” in [12]. Moreover, the result in the series on Staphylococcus aureus [2], in the series with Staphylococcus aureus [5], in the series with Staphylococcus aureus [7], in the series on Staphylococcus aureus [8], with Staphylococcus aureus [15] and in the series with Staphylococcus aureus [17] was Active. In addition, the Ratio IC50 in series [4] came to 30. This molecule had an MIC in the series on Staphylococcus aureus [6] of 64 to 128 µg/mL (≈ 131 to 261 µM). For the same molecule, the GI50 at 24 h in series [9] stood at 108 µM. Also, the inhibition entry (in the series with Staphylococcus aureus [13]; in series [18]) was “Active” throughout. In series [14], the IC50 fell in the range of 3 to 25 µM. For the same molecule, the “fold change (FC)” value in the series on Staphylococcus aureus [16] was determined as 2.
